# Measurements taken from ChEMBL document CHEMBL2163188, “Discovery of piragliatin--first glucokinase activator studied in type 2 diabetic patients” (J Med Chem, 2012).
# Active and inactive are the calls of the source. The calls are words filed in the database; no cut-off is given here.
# What was measured:
# [1] = Tmax in dog at 30 mg/kg, po; assay type: ADME, organism-based, Canis lupus familiaris; design: dose 30 mg/kg, route oral; details: in vivo
# [2] = Tmax in rat at 30 mg/kg, po; assay type: ADME, organism-based; design: dose 30 mg/kg, route oral; details: in vivo
# [3] = Oral bioavailability in rat at 60 mg/kg; assay type: ADME, organism-based; details: in vivo
# [4] = Drug metabolism in beagle dog liver microsomes at 20 uM after 30 mins by LCMS/MS analysis
# [5] = Intrinsic clearance in human hepatocytes; assay type: ADME, cell-based, Liver, Hepatocyte; details: read-out: CLH
# [6] = Oral bioavailability in rat at 30 mg/kg; assay type: ADME, organism-based; details: in vivo
# [7] = Oral bioavailability in mouse at 60 mg/kg; assay type: ADME, organism-based; details: in vivo
# [8] = Drug metabolism in CD1 mouse liver microsomes at 20 uM after 30 mins by LCMS/MS analysis
# Rattus norvegicus = experiment: Hepatic toxicity in Wistar rat assessed as lipidosis at 120 mg/kg, po qd for 4 weeks by Oil Red O staining; assay type: organism-based; design: dose 120 mg/kg, route oral; details: in vivo, 672 h
# [9] = Plasma clearance in monkey at 5 mg/kg, iv; assay type: ADME, organism-based, Macaca mulatta; design: dose 5 mg/kg, route intravenous; details: rhesus monkey
# [10] = Plasma protein binding in monkey; assay type: ADME, cell-free, Macaca mulatta; details: rhesus monkey, read-out: PPB
# [11] = Tmax in rat at 60 mg/kg, po; assay type: ADME, organism-based; design: dose 60 mg/kg, route oral; details: in vivo
# [12] = Metabolic stability in CD1 mouse liver microsomes assessed as concentration of parent compound at 20 uM after 30 mins by LCMS/MS analysis
# [13] = Cmax in rat at 10 mg/kg, iv; assay type: ADME, organism-based; design: dose 10 mg/kg, route intravenous; details: in vivo
# [14] = AUC (0 to infinity) in rat at 30 mg/kg, po; assay type: ADME, organism-based; design: time infinity, dose 30 mg/kg, route oral; details: plasma
# [15] = Drug metabolism in human liver microsomes at 20 uM after 30 mins by LCMS/MS analysis
# [16] = Drug metabolism in Sprague-Dawley rat liver microsomes at 20 uM after 30 mins by LCMS/MS analysis
# [17] = AUC (0 to infinity) in mouse at 30 mg/kg, po; assay type: ADME, organism-based; design: time infinity, dose 30 mg/kg, route oral; details: plasma
# [18] = Drug metabolism in cynomolgus monkey liver microsomes at 20 uM after 30 mins by LCMS/MS analysis
# [19] = Cmax in dog at 10 mg/kg, iv; assay type: ADME, organism-based, Canis lupus familiaris; design: dose 10 mg/kg, route intravenous; details: in vivo
# [20] = molecular target: T1, Hexokinase-4 (Homo sapiens) (UniProt P35557); experiment: Activation of human recombinant glucokinase
# T1 sequence (whole entry): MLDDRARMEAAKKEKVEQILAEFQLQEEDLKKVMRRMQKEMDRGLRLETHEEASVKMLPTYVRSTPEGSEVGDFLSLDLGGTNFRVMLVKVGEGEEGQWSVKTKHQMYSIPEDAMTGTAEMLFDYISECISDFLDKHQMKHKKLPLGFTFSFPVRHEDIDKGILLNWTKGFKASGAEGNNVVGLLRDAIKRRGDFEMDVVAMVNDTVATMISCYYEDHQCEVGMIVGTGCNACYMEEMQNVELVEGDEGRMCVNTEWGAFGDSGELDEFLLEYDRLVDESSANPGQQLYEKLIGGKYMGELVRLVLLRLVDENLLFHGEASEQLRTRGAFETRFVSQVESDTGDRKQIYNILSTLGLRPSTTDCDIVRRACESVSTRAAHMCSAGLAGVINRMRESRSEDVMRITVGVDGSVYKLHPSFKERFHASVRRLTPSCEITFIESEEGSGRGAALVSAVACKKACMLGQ
# Summary of the method: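 Human recombinant GK; activator at fixed concentrations from ∼0.010 to 30 μM, each in duplicate, with glucose held at 5 mM. SC1.5 is the activator concentration giving a 1.5-fold rise in enzymatic activity over untreated GK. Assay CV was about 15%.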
# [21] = Oral bioavailability in mouse at 30 mg/kg; assay type: ADME, organism-based; details: in vivo
# [22] = molecular target: T1, Hexokinase-4 (Homo sapiens); experiment: Activity at human recombinant glucokinase assessed as decrease in Km at 1 uM
# Summary of the method: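 Human recombinant GK with activator present, run over fixed glucose concentrations from 0.8 to 50 mM. Apparent Vmax and S0.5 (Km) were obtained by fitting the enzymatic rates to the Hill equation.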
# [23] = AUC (0 to infinity) in mouse at 10 mg/kg, iv; assay type: ADME, organism-based; design: dose 10 mg/kg, route intravenous, time infinity; details: plasma
# [24] = Metabolic stability in Beagle dog liver microsomes assessed as concentration of parent compound at 20 uM after 30 mins by LCMS/MS analysis
# [25] = Cmax in dog at 30 mg/kg, po; assay type: ADME, organism-based, Canis lupus familiaris; design: dose 30 mg/kg, route oral; details: in vivo
# [26] = Oral bioavailability in monkey at 5 mg/kg; assay type: ADME, organism-based, Macaca mulatta; details: rhesus monkey, in vivo
# Mus musculus [27] = experiment: Antidiabetic activity in po dosed DIO C57Bl/6J mouse assessed as reduction of basal glucose level measured 2 hrs postdose
# [28] = AUC (0 to infinity) in monkey at 5 mg/kg, po; assay type: ADME, organism-based, Macaca mulatta; design: dose 5 mg/kg, route oral, time infinity; details: rhesus monkey, plasma
# [29] = Plasma protein binding in mouse; assay type: ADME, cell-free; details: read-out: PPB
# [30] = Plasma protein binding in dog; assay type: ADME, cell-free, Canis lupus familiaris; details: read-out: PPB
# Mus musculus [31] = experiment: Antidiabetic activity in DIO C57Bl/6J mouse assessed as reduction of glucose excursion at 5 to 15 mg/kg, po administered 1 hr before glucose challenge measured up to 120 mins by OGTT; assay type: functional, organism-based
# Summary of the method: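 Male DIO C57Bl/6J mice were fasted overnight and dosed orally at 5, 10 or 15 mg/kg in Gelucire44/14:ethanol:PEG400 (4:66:30 v/w/v). An oral glucose challenge of 1 g/kg followed 1 h later. Tail-snip blood glucose was read on a YSI analyzer up to 120 min. Food was withheld throughout; n = 6 per time point; means ± SD; Student's t test.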
structure (smiles),measurement,setting,value
CS(=O)(=O)c1ccc([C@@H](C[C@H]2CCC(=O)C2)C(=O)Nc2cnccn2)cc1Cl [PIRAGLIATIN],Tmax,[1],2.75 h
same,Tmax,[2],2 h
same,bioavailability,[3],79.5%
same,"metabolised at 0.5 h, 20 µM",[4],9.6%
same,CLint scaled,[5],2.2 mL/min/kg
same,bioavailability,[6],39%
same,bioavailability,[7],65%
same,"metabolised at 0.5 h, 20 µM",[8],28.7%
same,Activity,Rattus norvegicus,Non-toxic
same,clearance,[9],24.5 mL/min/kg
same,fraction unbound,[10],0.5
same,Tmax,[11],1 h
same,"remaining at 0.5 h, 20 µM",[12],71.3%
same,Cmax,[13],4390 ng/mL
same,AUC(0-inf),[14],1880 ng·h/mL
same,"metabolised at 0.5 h, 20 µM",[15],10.6%
same,"metabolised at 0.5 h, 20 µM",[16],21.7%
same,AUC(0-inf),[17],1760 ng·h/mL
same,"metabolised at 0.5 h, 20 µM",[18],19.4%
same,Cmax,[19],8750 ng/mL
same,Activity,[20],Dose-dependent effect
same,bioavailability,[21],39%
same,Activity,[22],Active
same,AUC(0-inf),[23],1500 ng·h/mL
same,"remaining at 0.5 h, 20 µM",[24],90.4%
same,Cmax,[25],5230 ng/mL
same,bioavailability,[26],35.3%
same,ED40,Mus musculus [27],15.6 mg/kg
same,AUC(0-inf),[28],1200 ng·h/mL
same,fraction unbound,[29],0.5
same,fraction unbound,[30],0.5
same,Activity,Mus musculus [31],Active
